Reference: ChEMBL document CHEMBL1149869, “Antifungal and antimycobacterial activity of 1-(3,5-diaryl-4,5-dihydro-1H-pyrazol-4-yl)-1H-imidazole derivatives” (2008)
In brackets after ≈: the same amount, converted by molar mass.

Tests used:
Format in all cases: functional
Candida albicans [1] = assay: Antifungal activity against Candida albicans 685 after 24 hrs
Summary of the method: (§1)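 Clinical isolate C. albicans 685 tested by NCCLS (1997) reference broth method; compound stocks 2 mg/mL in DMSO; miconazole and amphotericin B as standards; MIC read after 24 and 48 h incubation, each determined twice in duplicate experiments.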

Candida albicans [2] = assay: Antifungal activity against Candida albicans 685 after 48 hrs; summary of the method: as §1
[3] = test system: Mycobacterium tuberculosis; assay: Antitubercular activity against Mycobacterium tuberculosis H37Rv micro-dilution Resazurin assay
Summary of the method: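 Microdilution Resazurin assay (MRA) run for 1 week against reference strain M. tuberculosis H37Rv. Compound stocks were 2 mg/mL in DMSO, with DMSO tested up to 2% (v/v). MIC was the lowest concentration preventing the blue-to-pink Resazurin colour change, read visually twice in duplicate experiments. Viable counts on agar from control and test wells.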

| Structure (SMILES) | MIC (Candida albicans [1]) [µg/mL] | MIC (Candida albicans [2]) [µg/mL] | MIC [3] [µg/mL] |
| --- | --- | --- | --- |
| Fc1ccc(N2N=C(c3ccc(Cl)cc3)[C@H](n3ccnc3)[C@H]2c2ccc(Cl)cc2)cc1 (racemic) | 2 (≈ 4.43 µM) | > 64 | 4 (≈ 8.86 µM) |
| CN1N=C(c2ccc(Cl)cc2Cl)[C@@H](n2ccnc2)[C@H]1c1ccc(Cl)cc1Cl (racemic) | 0.12 (≈ 0.273 µM) | 32 (≈ 72.7 µM) | 16 (≈ 36.4 µM) |
| Fc1ccc(N2N=C(c3ccc(Cl)cc3Cl)[C@@H](n3ccnc3)[C@@H]2c2ccc(Cl)cc2Cl)cc1 (racemic) | 1 (≈ 1.92 µM) | > 64 | 16 (≈ 30.8 µM) |
| Brc1ccc(C2=NN[C@H](c3ccc(Br)cc3)[C@H]2n2ccnc2)cc1 (racemic) | 4 (≈ 8.97 µM) | 8 (≈ 17.9 µM) | 8 (≈ 17.9 µM) |
| Fc1ccc(N2N=C(c3ccccc3)[C@H](n3ccnc3)[C@H]2c2ccccc2)cc1 (racemic) | 0.06 (≈ 0.157 µM) | 1 (≈ 2.61 µM) | 8 (≈ 20.9 µM) |
| C[C@@H]1[C@H](O)[C@@H](C)/C=C/C=C/C=C/C=C/C=C/C=C/C=C/[C@H](O[C@@H]2O[C@H](C)[C@@H](O)[C@H](N)[C@@H]2O)C[C@@H]2O[C@](O)(C[C@@H](O)C[C@@H](O)[C@H](O)CC[C@@H](O)C[C@@H](O)CC(=O)O[C@H]1C)C[C@H](O)[C@H]2C(=O)O [AMPHOTERICIN B] | 1 (≈ 1.08 µM) | 1 (≈ 1.08 µM) |  |
| Clc1ccc(C2=NN(c3ccccc3)[C@H](c3ccc(Cl)cc3Cl)[C@H]2n2ccnc2)c(Cl)c1 (racemic) | 2 (≈ 3.98 µM) | > 64 | 4 (≈ 7.96 µM) |
| CN1N=C(c2ccc(Cl)cc2)[C@@H](n2ccnc2)[C@H]1c1ccc(Cl)cc1 (racemic) | 0.06 (≈ 0.162 µM) | 0.06 (≈ 0.162 µM) | 8 (≈ 21.5 µM) |
| NNC(=O)c1ccncc1 [ISONIAZID] |  |  | 0.5 (≈ 3.65 µM) |
| Clc1ccc(COC(Cn2ccnc2)c2ccc(Cl)cc2Cl)c(Cl)c1 (stereo not given) [MICONAZOLE] | 0.06 (≈ 0.144 µM) | 0.12 (≈ 0.288 µM) |  |
| Clc1ccc(C2=NN[C@H](c3ccc(Cl)cc3)[C@H]2n2ccnc2)cc1 (racemic) | 4 (≈ 11.2 µM) | 16 (≈ 44.8 µM) | 8 (≈ 22.4 µM) |
| c1ccc(C2=NN[C@H](c3ccccc3)[C@H]2n2ccnc2)cc1 (racemic) | 16 (≈ 55.5 µM) | > 64 | 16 (≈ 55.5 µM) |
| CN1N=C(c2ccccc2)[C@@H](n2ccnc2)[C@H]1c1ccccc1 (racemic) | 1 (≈ 3.31 µM) | 64 (≈ 212 µM) | 8 (≈ 26.5 µM) |
| Clc1ccc(C2=NN(c3ccccc3)[C@H](c3ccc(Cl)cc3)[C@H]2n2ccnc2)cc1 (racemic) | 2 (≈ 4.62 µM) | 64 (≈ 148 µM) | 4 (≈ 9.23 µM) |
| Cc1ccc(C2=NN(C)[C@H](c3ccc(C)cc3)[C@@H]2n2ccnc2)cc1 (racemic) | 4 (≈ 12.1 µM) | 64 (≈ 194 µM) | 16 (≈ 48.4 µM) |
| Fc1ccc(N2N=C(c3ccc(Br)cc3)[C@H](n3ccnc3)[C@H]2c2ccc(Br)cc2)cc1 (racemic) | 8 (≈ 14.8 µM) | > 64 | 4 (≈ 7.4 µM) |
| Cc1ccc(C2=NN(c3ccc(F)cc3)[C@H](c3ccc(C)cc3)[C@H]2n2ccnc2)cc1 (racemic) | 64 (≈ 156 µM) | 64 (≈ 156 µM) | 4 (≈ 9.74 µM) |
| Brc1ccc(C2=NN(c3ccccc3)[C@H](c3ccc(Br)cc3)[C@H]2n2ccnc2)cc1 (racemic) | 1 (≈ 1.91 µM) | 64 (≈ 123 µM) | 8 (≈ 15.3 µM) |
| Clc1ccc(C2=NN[C@H](c3ccc(Cl)cc3Cl)[C@H]2n2ccnc2)c(Cl)c1 (racemic) | 8 (≈ 18.8 µM) | 64 (≈ 150 µM) | 8 (≈ 18.8 µM) |
| c1ccc(C2=NN(c3ccccc3)[C@H](c3ccccc3)[C@H]2n2ccnc2)cc1 (racemic) | 0.06 (≈ 0.165 µM) | 1 (≈ 2.74 µM) | 8 (≈ 22 µM) |
| Cc1ccc(C2=NN(c3ccccc3)[C@H](c3ccc(C)cc3)[C@H]2n2ccnc2)cc1 (racemic) | 8 (≈ 20.4 µM) | 64 (≈ 163 µM) | 4 (≈ 10.2 µM) |
| CN1N=C(c2ccc(Br)cc2)[C@@H](n2ccnc2)[C@H]1c1ccc(Br)cc1 (racemic) | 0.06 (≈ 0.13 µM) | 0.06 (≈ 0.13 µM) | 8 (≈ 17.4 µM) |
| Cc1ccc(C2=NN[C@@H](c3ccc(C)cc3)[C@@H]2n2ccnc2)cc1 (racemic) | 8 (≈ 25.3 µM) | 64 (≈ 202 µM) | 16 (≈ 50.6 µM) |
